Assay results reported in ChEMBL document CHEMBL1137074, “Novel N-arylpyrazolo[3,2-c]-based ligands for the glucocorticoid receptor: receptor binding and in vivo activity” (J Med Chem, 2004).

What was measured:
Estrogen receptor = molecular target: T1, Estrogen receptor (Homo sapiens, UniProt P03372); assay: Binding affinity for human Estrogen receptor alpha
T1 sequence (P03372 whole entry): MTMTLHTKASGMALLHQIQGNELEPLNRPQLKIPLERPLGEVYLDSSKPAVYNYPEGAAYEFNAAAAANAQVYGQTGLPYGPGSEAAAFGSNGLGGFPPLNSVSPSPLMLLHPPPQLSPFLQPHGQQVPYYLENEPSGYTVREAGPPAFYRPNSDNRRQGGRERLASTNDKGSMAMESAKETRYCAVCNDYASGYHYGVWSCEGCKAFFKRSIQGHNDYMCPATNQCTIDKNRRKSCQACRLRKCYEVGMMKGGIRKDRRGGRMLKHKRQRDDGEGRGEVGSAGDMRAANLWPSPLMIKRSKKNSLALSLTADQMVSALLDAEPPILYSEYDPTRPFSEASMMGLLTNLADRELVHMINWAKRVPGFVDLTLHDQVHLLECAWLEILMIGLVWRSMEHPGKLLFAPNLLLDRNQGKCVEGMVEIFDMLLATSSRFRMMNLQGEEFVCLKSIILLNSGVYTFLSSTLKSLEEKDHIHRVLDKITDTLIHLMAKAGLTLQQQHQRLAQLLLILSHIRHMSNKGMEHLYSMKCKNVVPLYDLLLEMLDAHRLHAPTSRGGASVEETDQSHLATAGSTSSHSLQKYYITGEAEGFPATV

Glucocorticoid receptor [1] = molecular target: T2, Glucocorticoid receptor (Homo sapiens, UniProt P04150); assay: Compound was tested for inhibitory activity towards human glucocorticoid receptor
T2 sequence (P04150 whole entry): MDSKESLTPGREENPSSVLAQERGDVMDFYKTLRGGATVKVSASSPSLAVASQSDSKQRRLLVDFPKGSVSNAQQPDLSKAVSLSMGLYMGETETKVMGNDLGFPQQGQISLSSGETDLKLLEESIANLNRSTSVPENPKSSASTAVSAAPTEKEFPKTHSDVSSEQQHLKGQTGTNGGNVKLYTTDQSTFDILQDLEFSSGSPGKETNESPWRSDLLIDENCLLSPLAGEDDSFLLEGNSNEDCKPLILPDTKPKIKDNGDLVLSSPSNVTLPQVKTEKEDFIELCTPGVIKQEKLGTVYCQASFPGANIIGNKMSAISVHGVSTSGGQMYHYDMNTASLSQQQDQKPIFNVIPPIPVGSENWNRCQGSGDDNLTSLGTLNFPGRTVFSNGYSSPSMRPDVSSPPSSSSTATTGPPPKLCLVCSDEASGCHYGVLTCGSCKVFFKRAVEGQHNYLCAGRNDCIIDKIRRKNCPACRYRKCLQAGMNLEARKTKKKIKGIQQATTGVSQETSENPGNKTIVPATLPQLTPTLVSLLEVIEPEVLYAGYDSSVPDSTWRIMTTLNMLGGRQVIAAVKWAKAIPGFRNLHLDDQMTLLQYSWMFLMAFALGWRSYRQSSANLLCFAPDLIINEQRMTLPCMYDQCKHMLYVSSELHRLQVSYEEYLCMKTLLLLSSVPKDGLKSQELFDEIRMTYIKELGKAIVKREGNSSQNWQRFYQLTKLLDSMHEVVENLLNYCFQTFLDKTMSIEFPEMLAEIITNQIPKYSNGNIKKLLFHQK

Glucocorticoid receptor [2] = molecular target: T2, Glucocorticoid receptor; assay: Binding affinity for human glucocorticoid receptor
Androgen receptor = molecular target: T3, Androgen receptor (Homo sapiens, UniProt P10275); assay: Binding affinity for human androgen receptor
T3 sequence (P10275 whole entry): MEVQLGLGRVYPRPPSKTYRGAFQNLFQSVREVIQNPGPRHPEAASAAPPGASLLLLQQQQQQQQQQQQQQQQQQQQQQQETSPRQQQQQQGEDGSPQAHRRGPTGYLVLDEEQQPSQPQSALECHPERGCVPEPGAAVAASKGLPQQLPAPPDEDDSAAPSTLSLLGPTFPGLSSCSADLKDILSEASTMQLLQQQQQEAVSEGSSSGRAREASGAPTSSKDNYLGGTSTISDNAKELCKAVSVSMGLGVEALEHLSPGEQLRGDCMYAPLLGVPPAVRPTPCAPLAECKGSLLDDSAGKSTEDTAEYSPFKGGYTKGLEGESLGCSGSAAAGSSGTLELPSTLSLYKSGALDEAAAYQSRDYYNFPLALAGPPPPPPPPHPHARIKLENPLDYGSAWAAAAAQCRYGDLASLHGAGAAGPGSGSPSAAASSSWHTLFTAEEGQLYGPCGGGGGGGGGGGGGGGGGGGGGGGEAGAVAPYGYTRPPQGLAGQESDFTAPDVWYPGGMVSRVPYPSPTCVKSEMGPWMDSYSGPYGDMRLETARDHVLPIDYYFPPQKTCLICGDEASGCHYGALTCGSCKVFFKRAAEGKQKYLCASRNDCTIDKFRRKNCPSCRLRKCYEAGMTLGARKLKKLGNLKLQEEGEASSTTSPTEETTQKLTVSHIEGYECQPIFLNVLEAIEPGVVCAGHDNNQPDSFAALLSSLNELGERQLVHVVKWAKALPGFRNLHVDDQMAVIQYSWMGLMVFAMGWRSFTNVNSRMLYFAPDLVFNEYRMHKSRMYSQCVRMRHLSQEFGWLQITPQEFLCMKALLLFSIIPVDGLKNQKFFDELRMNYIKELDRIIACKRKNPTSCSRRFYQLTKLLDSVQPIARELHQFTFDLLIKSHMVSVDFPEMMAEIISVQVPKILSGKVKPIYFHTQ

Glucocorticoid receptor [3] = molecular target: T2, Glucocorticoid receptor; assay: Ability to induce human IL-6 assay in A549 lung carcinoma cell line.; assay type: functional, cell-based
[4] = molecular target: Mineralocorticoid receptor (Rattus norvegicus) (UniProt P22199); assay: Binding affinity for rat mineralocorticoid receptor
Glucocorticoid receptor [5] = molecular target: T2, Glucocorticoid receptor; assay: Glucocorticoid induced transactivation of human tyrosine amino transferase in HepG2 cells; assay type: functional, cell-based
Mus musculus = assay: Ability to induce mouse macrophage IL-6 assay in peritoneal exudate cells harvested by […] from C57BI/6 mice.; assay type: functional, cell-based
How it was run: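 Thioglycolate-elicited peritoneal exudate cells from C57Bl/6 mice, harvested day 3 in PBS/heparin, washed and resuspended at 5.6×10^5 cells/mL in RPMI 1640 with 10% heat-inactivated FCS. Compound (typically 3 μM final) preincubated 1 h at 37 °C, 5% CO2, then LPS or TNF added, 24 h. Supernatant IL-6 read; duplicate wells, three experiments.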

Progesterone receptor = molecular target: T4, Progesterone receptor (Homo sapiens, UniProt P06401); assay: Binding affinity towards human progesterone receptor
T4 sequence (P06401 whole entry): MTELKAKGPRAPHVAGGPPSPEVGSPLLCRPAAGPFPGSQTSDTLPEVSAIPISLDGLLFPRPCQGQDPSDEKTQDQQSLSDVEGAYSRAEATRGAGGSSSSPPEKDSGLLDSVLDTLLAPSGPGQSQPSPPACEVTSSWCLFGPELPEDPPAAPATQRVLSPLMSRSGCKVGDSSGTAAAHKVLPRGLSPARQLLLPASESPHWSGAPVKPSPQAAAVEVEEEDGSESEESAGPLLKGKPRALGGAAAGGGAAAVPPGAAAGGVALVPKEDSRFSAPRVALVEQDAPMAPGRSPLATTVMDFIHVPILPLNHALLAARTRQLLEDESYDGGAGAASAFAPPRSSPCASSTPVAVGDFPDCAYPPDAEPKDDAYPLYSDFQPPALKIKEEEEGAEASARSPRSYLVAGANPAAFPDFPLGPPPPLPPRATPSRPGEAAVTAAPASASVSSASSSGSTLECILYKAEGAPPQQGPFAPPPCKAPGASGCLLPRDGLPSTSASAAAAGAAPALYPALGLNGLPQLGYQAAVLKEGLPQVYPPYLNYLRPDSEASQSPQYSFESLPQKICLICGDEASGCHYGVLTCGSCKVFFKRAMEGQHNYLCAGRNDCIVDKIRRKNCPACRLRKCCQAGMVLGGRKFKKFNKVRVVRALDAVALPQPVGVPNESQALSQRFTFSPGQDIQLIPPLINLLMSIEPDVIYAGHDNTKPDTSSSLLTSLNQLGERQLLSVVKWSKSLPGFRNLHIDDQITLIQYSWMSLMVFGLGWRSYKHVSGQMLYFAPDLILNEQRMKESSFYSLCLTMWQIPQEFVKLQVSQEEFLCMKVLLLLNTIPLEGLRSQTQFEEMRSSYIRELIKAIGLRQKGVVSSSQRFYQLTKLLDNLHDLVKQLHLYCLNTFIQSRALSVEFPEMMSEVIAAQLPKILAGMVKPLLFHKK
How it was run: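 Receptor homogenates from frozen cell pellets in ice-cold KPO4 buffer (10 mM KPO4, 20 mM molybdate, 1 mM EDTA, 5 mM DTT, protease inhibitors), spun 35 000g 1 h at 4 °C. MR: recombinant baculovirus-expressed rat receptor, 2 nM [3H]aldosterone; PR: T-47D cell protein, 5 nM [3H]progesterone.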

Glucocorticoid receptor [6] = molecular target: T2, Glucocorticoid receptor; assay: Ability to induce human glutamine synthetase in skeletal muscle cells; assay type: cell-based

Sequence of Mineralocorticoid receptor (Rattus norvegicus) (P22199 whole entry, looked up): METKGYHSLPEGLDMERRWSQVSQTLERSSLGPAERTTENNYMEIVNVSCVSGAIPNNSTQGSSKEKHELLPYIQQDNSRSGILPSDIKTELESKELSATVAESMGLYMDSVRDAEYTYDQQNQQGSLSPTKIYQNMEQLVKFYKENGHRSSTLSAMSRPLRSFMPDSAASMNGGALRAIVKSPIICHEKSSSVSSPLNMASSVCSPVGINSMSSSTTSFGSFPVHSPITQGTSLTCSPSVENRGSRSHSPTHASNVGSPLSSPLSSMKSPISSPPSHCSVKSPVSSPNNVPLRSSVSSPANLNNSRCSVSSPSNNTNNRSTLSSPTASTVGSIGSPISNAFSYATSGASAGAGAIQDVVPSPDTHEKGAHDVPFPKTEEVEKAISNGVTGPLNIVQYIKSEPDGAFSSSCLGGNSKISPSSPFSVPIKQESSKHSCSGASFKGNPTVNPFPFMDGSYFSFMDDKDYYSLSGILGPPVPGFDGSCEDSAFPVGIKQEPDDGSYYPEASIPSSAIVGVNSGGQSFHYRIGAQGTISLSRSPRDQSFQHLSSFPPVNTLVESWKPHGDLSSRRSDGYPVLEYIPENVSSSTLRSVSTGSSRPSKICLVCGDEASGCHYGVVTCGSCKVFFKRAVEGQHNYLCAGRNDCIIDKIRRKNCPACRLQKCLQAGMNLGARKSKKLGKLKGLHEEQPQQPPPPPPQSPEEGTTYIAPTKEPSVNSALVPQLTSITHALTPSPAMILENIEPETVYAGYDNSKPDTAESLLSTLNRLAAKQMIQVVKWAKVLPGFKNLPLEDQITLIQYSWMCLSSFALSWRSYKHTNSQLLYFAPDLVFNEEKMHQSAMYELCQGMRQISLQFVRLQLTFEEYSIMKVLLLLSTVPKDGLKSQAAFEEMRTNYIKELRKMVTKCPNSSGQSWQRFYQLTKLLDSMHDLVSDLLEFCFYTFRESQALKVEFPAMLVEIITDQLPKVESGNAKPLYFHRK

Row | SMILES | IC50 (Estrogen receptor) [µM] | IC50 (Glucocorticoid receptor [1]) [µM] | IC50 (Glucocorticoid receptor [2]) [µM] | IC50 (Androgen receptor) [µM] | EC50 (Glucocorticoid receptor [3]) [µM] | IC50 [4] [µM] | EC50 (Glucocorticoid receptor [5]) [µM] | EC50 (Mus musculus) [µM] | IC50 (Progesterone receptor) [µM] | EC50 (Glucocorticoid receptor [6]) [µM]
1 | COc1cc([C@H](O)[C@H]2CCCC3=Cc4c(cnn4-c4ccc(F)cc4)C[C@@]32C)cc(F)c1F | > 1 | 0.0019 | 0.0019 | > 5 | 0.0144 | > 5 | 0.521 | 0.0152 | > 1 | –
2 | C[C@]12Cc3cnn(-c4ccc(F)cc4)c3C=C1CCC[C@@H]2[C@](C)(O)c1ccc(F)cc1 | > 1 | 0.0025 | 0.0025 | > 5 | 0.0022 | > 5 | 0.0572 | 0.0014 | > 1 | 0.13
